Laboratory results as given in article PMC4330091 (Bioorganic & medicinal chemistry, 2014).
Read-outs that look alike come from different tables or passages of the source. Marks after values point to notes of the source that are not given here. Blank lines part the entries; values can stand above or below the compound they belong to.

Assays:
[1] = Cyclic voltammetry in CH3CN; type: physicochemical; details: 0.1 M [NBu4n]PF6, 100 mV/s, vs Ag/AgCl
Method in brief: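 Test compound dissolved at 2 × 10⁻³ M in deoxygenated CH3CN with 0.1 M [NBuⁿ₄]PF₆ as supporting electrolyte; cyclic voltammograms recorded on these solutions.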

MCF-7 cells [2] = details: ref 35 (Yared et al.); cited from earlier work
[3] = test system: MCF-7 breast cancer cell line; details: cited from earlier work; for IC50: read-out: IC50, MCF-7, MTT assay, 72 h drug exposure
[4] = test system: HT-29 colon cancer cell line; details: read-out: IC50, HT-29; MTT assay, 72 h drug exposure; cited from earlier work
[5] = test system: MCF-10A non-tumorigenic human breast epithelial cell line; details: cited from earlier work
[6] = CH3CN, vs Ag/AgCl, cited from earlier work
[7] = test system: HT-29 colon cancer cell line; assay: MTT anti-proliferative assay on HT-29; type: cell-based, human; details: read-out: IC50, HT-29
[8] = test system: MCF-7 breast cancer cell line; assay: MTT anti-proliferative assay on MCF-7; type: cell-based, human; details: read-out: IC50, MCF-7
[9] = test system: MCF-10A non-tumorigenic human breast epithelial cell line; assay: MTT anti-proliferative assay on MCF-10A; type: cell-based; details: read-out: IC50, MCF-10A
MCF-7 = assay: ROS production; type: cell-based, human; details: MCF-7, 72 h
MCF-7 cells [10] = assay: Cytokinesis-block micronucleus assay; details: for % Binucleated cells (Mitotic rate) / Micronucleus (MNi) (mean ± SD): 72 h treatment; for % Binucleated cells (Mitotic rate): MCF-7, mean (SD); for increase in micronucleus forming activity compared to control (untreated cells): MCF-7; for Micronucleus (MNi) (mean ± SD): micronucleated cells in 500 binucleated MCF-7 cells
MCF-7 cells [11] = test system: MCF-7 cells
[12] = ref 14. J. Organometal. Chem 749 (2014) 204–214
[13] = MTT assay, 72 h drug exposure, SD in parenthesis
[14] = ref 13. Dalton Trans. 40 (2011) 9557–9565

E1/2 [1]: 454 mV
Epa [1]: 494 mV
Epc [1]: 414 mV
ΔE [1]: 80 mV
SMILES: [Fe+2].c1cc[cH-]c1.c1cc[cH-]c1 [Fc/Fc^+, ferrocene]

SMILES: C[C@]12CC[C@@H]3c4ccc(O)cc4CC[C@H]3[C@@H]1CC[C@@H]2O [β-estradiol]
increase in the micronucleus-forming activity (MCF-7 cells [2]): 3 fold

SMILES: F[B-](F)(F)F.[Fe+3].c1cc[cH-]c1.c1cc[cH-]c1 [Ferricenium tetrafluoroborate]
IC50 [3]: 150 µM
IC50 [4]: 180 µM

SMILES: O=C(Oc1ccc(-n2cccc2)cc1)[c-]1cccc1.[Fe+2].c1cc[cH-]c1 [Fc-CO2-Ph-4-Py, 4-(1H-pyrrol-1-yl)phenyl ferrocenecarboxylate]
anti-proliferative activity (in words) ([3]; hormone-dependent breast cancer cell line MCF-7): high anti-proliferative activity
anti-proliferative activity (in words) ([5]; non-tumorigenic human breast epithelial cell line MCF-10A): high anti-proliferative activity

SMILES: O=C(Oc1ccc(Br)cc1)[c-]1cccc1.[Fe+2].c1cc[cH-]c1 [Fc-CO2-Ph-4-Br, 4-bromophenyl ferrocenecarboxylate]
IC50 [3]: 9.2 µM
IC50 ([5]; read-out: IC50, MCF-10A, MTT assay, 72 h drug exposure): 353 µM
IC50 [4]: 24 µM
E1/2 [6, 12]: 532 mV
Epa [6, 12]: 580 mV
Epc [6, 12]: 484 mV
ΔE [6, 12]: 96 mV

SMILES: O=C(O)[c-]1cccc1.O=C(O)[c-]1cccc1.[Fe+2] [1-1′ferrocenedicarboxilic acid]
IC50 [7, 13]: 410 µM

IC50 ([8]; Homo sapiens, MCF7, 72 h): 249 µM
IC50 ([7]; Homo sapiens, HT-29, 72 h): 211 µM
SMILES: Oc1ccc(-n2cccc2)cc1 [4-(1H-pyrrol-1yl)phenol]
IC50 ([9]; Homo sapiens, MCF-10A, 72 h): 553 µM

IC50 [8, 13]: 590 µM
IC50 [7, 13]: 253 µM
SMILES: O=C(O)Cc1ccc[cH-]1.[Fe+2].c1cc[cH-]c1 [Ferroceneacetic acid]
IC50 [9, 13]: 86 µM

SMILES: C[C@]12CC[C@@H]3c4ccc(OC(=O)[c-]5cccc5)cc4CC[C@H]3[C@@H]1CC[C@@H]2O.[Fe+2].c1cc[cH-]c1 [Fc-CO2-estradiol, ferrocenoyl 17β-hydroxy-estra-1,3,5(10)-trien-3-olate]
IC50 [9, 13]: 119 µM
ROS production (in words) (MCF-7): significant increase
IC50 [3]: 9 µM
IC50 [4]: 24.4 µM
E1/2 [6, 14]: 756 mV
Epa [6, 14]: 801 mV
Epc [6, 14]: 711 mV
ΔE [6, 14]: 90 mV
% Binucleated cells (Mitotic rate) (MCF-7 cells [10]; 0.01 μM): 33 (2) ^* %
increase in micronucleus forming activity compared to control (untreated cells) (MCF-7 cells [10]; 0.01 μM): 3 fold
% Binucleated cells (Mitotic rate) (MCF-7 cells [10]; 0.1 μM): 39 (9) ^* %
Micronucleus (MNi) (mean ± SD) (MCF-7 cells [10]; 0.1 μM): 25
increase in micronucleus forming activity compared to control (untreated cells) (MCF-7 cells [10]; 0.1 μM): 4 fold
% Binucleated cells (Mitotic rate) (MCF-7 cells [10]; 1 μM): 34 (9) ^* %
Micronucleus (MNi) (mean ± SD) (MCF-7 cells [10]; 1 μM): 29
increase in micronucleus forming activity compared to control (untreated cells) (MCF-7 cells [10]; 1 μM): 4 fold
increase in micronucleus-forming activity (MCF-7 cells [10]; concentration near IC50, MCF-7): up to 4 fold

IC50 [8, 13]: 45.5 µM
IC50 [7, 13]: 189 µM
E1/2 [1]: 910 mV
Epa [1]: 958 mV
Epc [1]: 862 mV
ΔE [1]: 96 mV
SMILES: O=C(Oc1ccc(-n2cccc2)cc1)[c-]1cccc1.O=C(Oc1ccc(-n2cccc2)cc1)[c-]1cccc1.[Fe+2] [Fc-(CO2-Ph-4-Py)2, 1,1′-4-(1H-pyrrol-1-yl)phenyl ferrocenedicarboxylate]
IC50 [9, 13]: 298 µM
ROS production (in words) (MCF-7): significant increase
Micronucleus (MNi) (mean ± SD) (MCF-7 cells [11]): 15 (1) ^**
increase in micronucleus forming activity compared to control (untreated cells) (MCF-7 cells [11]): up to 5 fold
increase in micronucleus-forming activity (MCF-7 cells [11]): up to 5 fold
% Binucleated cells (Mitotic rate) (MCF-7 cells [10]; 0.1 μM): 18 (7) ^* %
% Binucleated cells (Mitotic rate) (MCF-7 cells [10]; 1 μM): 33 (13) ^* %
% Binucleated cells (Mitotic rate) (MCF-7 cells [10]; 10 μM): 25 (6) ^* %

SMILES: COS(C)(=O)=O [MMS, methyl methane sulphonate]
% Binucleated cells (Mitotic rate) (MCF-7 cells [10]; 94.4 μM): 28 (3) ^* %
Micronucleus (MNi) (mean ± SD) (MCF-7 cells [10]; 94.4 μM): 62 (6) ^***
